This note sets out measurements from ChEMBL document CHEMBL1138415, “Analogues of the dopamine D2 receptor antagonist L741,626: Binding, function, and SAR” (Bioorg Med Chem Lett, 2007).

The species named for assay [1] is Homo sapiens. In words: Selectivity for human dopamine D2L receptor over human dopamine D3 receptor.
The next assay concerns the target T1, D(4) dopamine receptor (Homo sapiens, UniProt P21917).
T1 sequence (P21917 whole entry): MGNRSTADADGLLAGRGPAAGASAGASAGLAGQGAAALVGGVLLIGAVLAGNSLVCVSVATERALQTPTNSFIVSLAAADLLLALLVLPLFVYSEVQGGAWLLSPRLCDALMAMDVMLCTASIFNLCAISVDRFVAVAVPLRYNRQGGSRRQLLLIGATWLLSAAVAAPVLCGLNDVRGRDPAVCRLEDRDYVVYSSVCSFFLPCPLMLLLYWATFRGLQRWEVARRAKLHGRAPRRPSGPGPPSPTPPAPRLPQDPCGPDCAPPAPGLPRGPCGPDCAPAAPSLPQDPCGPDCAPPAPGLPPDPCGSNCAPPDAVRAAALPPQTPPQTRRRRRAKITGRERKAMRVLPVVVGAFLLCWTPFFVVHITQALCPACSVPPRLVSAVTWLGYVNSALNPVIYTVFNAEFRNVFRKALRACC
Kind of assay: Displacement of [125I]IABN from human dopamine D4 receptor expressed in HEK293 cells. Type of assay: cell-based. The gist of the method:
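Competition binding on HEK 293 cells transfected with human D2L or D4 dopamine receptors; radioligand [125I]IABN displaced by test ligand; Ki values derived.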
(Displacement assays read how much labelled ligand stays bound in the presence of the test substance.)

The species entered for assay [2] is Homo sapiens. Kind of assay: Selectivity for human dopamine D2L receptor over human dopamine D4 receptor.
The target in assay [3] is T2, D(3) dopamine receptor (Homo sapiens, UniProt P35462). Kind of assay: Displacement of [125I]IABN from human dopamine D3 receptor expressed in HEK293 cells. Type of assay: cell-based.
T2 sequence (P35462 whole entry): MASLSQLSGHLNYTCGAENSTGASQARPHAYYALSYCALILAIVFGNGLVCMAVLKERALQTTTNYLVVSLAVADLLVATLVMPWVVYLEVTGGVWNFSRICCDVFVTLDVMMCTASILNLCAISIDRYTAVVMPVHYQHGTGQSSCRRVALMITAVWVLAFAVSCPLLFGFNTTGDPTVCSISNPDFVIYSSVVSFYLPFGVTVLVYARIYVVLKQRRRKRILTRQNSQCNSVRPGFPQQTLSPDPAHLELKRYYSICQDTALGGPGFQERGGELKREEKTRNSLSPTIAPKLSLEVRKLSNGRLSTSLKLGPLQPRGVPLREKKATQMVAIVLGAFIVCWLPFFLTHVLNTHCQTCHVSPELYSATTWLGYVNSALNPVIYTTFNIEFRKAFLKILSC
For assay [4], the target named is T3, D(2) dopamine receptor (Homo sapiens, UniProt P14416). In words: Displacement of [125I]IABN from human dopamine D2L receptor expressed in HEK293 cells. The assay is classed as cell-based.
T3 sequence (P14416 whole entry): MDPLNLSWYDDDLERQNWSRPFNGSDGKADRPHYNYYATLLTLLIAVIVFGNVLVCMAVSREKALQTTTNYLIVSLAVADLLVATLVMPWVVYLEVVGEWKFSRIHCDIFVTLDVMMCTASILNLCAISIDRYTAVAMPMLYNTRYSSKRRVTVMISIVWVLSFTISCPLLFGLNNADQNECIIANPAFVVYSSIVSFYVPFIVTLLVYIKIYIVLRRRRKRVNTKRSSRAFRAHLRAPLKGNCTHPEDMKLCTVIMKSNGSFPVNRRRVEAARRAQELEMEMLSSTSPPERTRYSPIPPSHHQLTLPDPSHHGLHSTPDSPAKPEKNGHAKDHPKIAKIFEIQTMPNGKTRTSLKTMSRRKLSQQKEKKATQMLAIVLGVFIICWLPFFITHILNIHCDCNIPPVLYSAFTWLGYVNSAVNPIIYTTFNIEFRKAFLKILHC
For assay [5], the target named is T2, D(3) dopamine receptor. Kind of assay: Antagonist activity at human dopamine D3 receptor expressed in CHO cells assessed as inhibition of quinpirole stimulated mitogenesis. Type of assay: functional, cell-based.
The target in assay [6] is T3, D(2) dopamine receptor. In words: Antagonist activity at human dopamine D2 receptor expressed in CHO cells assessed as inhibition of quinpirole stimulated mitogenesis. The assay is classed as functional, cell-based. The gist of the method: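 Functional mitogenesis assay in CHO cells transfected with human D2 receptor; antagonism measured as inhibition of quinpirole-stimulated mitogenesis (agonism tested as stimulation); EC50 reported; run via NIDA CTDP contract protocol.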

The structures appear in SMILES notation.

`Cc1[nH]c2ccccc2c1CN1CCC(O)(c2ccc(Cl)cc2)CC1`: the Ratio Ki is 3 in the assay listed under Homo sapiens [1] and 194 in the assay listed under Homo sapiens [2]. In addition, the Ki (in general, a measure of affinity in units of concentration, obtained from inhibition or displacement) on D(4) dopamine receptor amounted to 2990 nM; on D(3) dopamine receptor [3] it was 44.1 nM; on D(2) dopamine receptor [4], 15.4 nM. Besides, the EC50 (usually the concentration giving half of the maximal effect) worked out at 20.2 nM at D(3) dopamine receptor [5] and 2.13 nM on D(2) dopamine receptor [6].

Turning to `OC1(c2ccc(Cl)c(Cl)c2)CCN(Cc2c[nH]c3ccccc23)CC1`, the Ratio Ki in the assay listed under Homo sapiens [1] stood at 16; in the assay filed under Homo sapiens [2], 159. For the same compound, the figures for the Ki on D(4) dopamine receptor, at D(3) dopamine receptor [3] and on D(2) dopamine receptor [4] were 1100 nM, 111 nM and 6.9 nM, respectively. Besides, the EC50 worked out at 41.5 nM at D(3) dopamine receptor [5] and 15.3 nM on D(2) dopamine receptor [6].

Take `OC1(c2cccc(Cl)c2Cl)CCN(Cc2c[nH]c3ccccc23)CC1`: the figures for the Ratio Ki in the assay listed under Homo sapiens [1] and in the assay filed under Homo sapiens [2] were 10 and 59, respectively. The results for the Ki at D(4) dopamine receptor, on D(3) dopamine receptor [3] and on D(2) dopamine receptor [4] were 1550 nM, 273 nM and 26.1 nM, respectively. Moreover, the EC50 at D(3) dopamine receptor [5] was found to be 232 nM; on D(2) dopamine receptor [6], 34.3 nM.

For `CCCCCCn1cc(CN2CCC(O)(c3ccc(Cl)cc3)CC2)c2ccccc21`, the Ratio Ki in the assay listed under Homo sapiens [1] worked out at 3; in the assay filed under Homo sapiens [2], 47. Besides, the Ki at D(4) dopamine receptor came to 8890 nM; on D(3) dopamine receptor [3], 488 nM; on D(2) dopamine receptor [4] it was 188 nM. Further, the EC50 on D(3) dopamine receptor [5] was 661 nM; on D(2) dopamine receptor [6], 166 nM.
